In ChEMBL document CHEMBL4814013, “Scaffold repurposing of fendiline: Identification of potent KRAS plasma membrane localization inhibitors” (Eur J Med Chem, 2021):
pIC50: −log10 of the molar value. The source made the active and inactive calls. No cut-off for these calls is given here.

Tests used:
Caco-2 = assay: Antiproliferative activity against human Caco-2 cells expressing wild type KRAS assessed as reduction in cell growth incubated for 72 hrs by CyQuant proliferation assay; type: functional, cell-based; conditions: Caco-2, 72 h
In short: (§1)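 Cells seeded in 96-well plates; after 24 h fresh growth medium with 0.1% DMSO vehicle or drug added (highest dose 30 µM for cancer lines), grown 72 h at 37 °C, 5% CO2. Live cell number measured by CyQUANT fluorescence. IC50 from three independent experiments. MEFs were isogenic lines carrying oncogenic BRAF or KRAS.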

[1] = Antiproliferative activity against human MPANC96 cells expressing KRAS mutant assessed as reduction in cell growth incubated for 72 hrs by CyQuant proliferation assay; type: functional, cell-based; conditions: MPANC96, 72 h; in short: as §1
MDCK [2] = assay: Reduction in expression of human GFP-tagged ASM transfected in dog MDCK cells at 5 uM incubated for 48 hrs by western blot analysis; type: functional, cell-based; conditions: Canis lupus familiaris
In short: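 SMPD1-GFP-expressing MDCK cells treated 48 h with 5 µM compound, washed in cold PBS and lysed in Tris pH 7.5 buffer with NaF, EGTA, DTT, vanadate, 1% NP40 and protease inhibitors. 20 µg of protein resolved by SDS-PAGE and immunoblotted. Signals detected by enhanced chemiluminescence and quantified by densitometry.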

BXPC-3 = assay: Antiproliferative activity against human BXPC-3 cells expressing wild type KRAS assessed as reduction in cell growth incubated for 72 hrs by CyQuant proliferation assay; type: functional, cell-based; conditions: BXPC-3, 72 h; in short: as §1
NCI-H1299 = assay: Antiproliferative activity against human NCI-H1299 cells expressing wild type KRAS assessed as reduction in cell growth incubated for 72 hrs by CyQuant proliferation assay; type: functional, cell-based; conditions: NCI-H1299, 72 h; in short: as §1
MEF [3] = assay: Antiproliferative activity against mouse MEF cells expressing KRAS G12V mutant assessed as reduction in cell growth incubated for 72 hrs by CyQuant proliferation assay; type: functional, cell-based; in short: as §1
MDCK [4] = assay: Inhibition of ASM in dog MDCK cells co-expressing recombinant full length mGFP-tagged KRAS G12V mutant and mCherry-CAAX assessed as reduction in plasma membrane localization of KRAS mutant incubated for 48 hrs by confocal microscopic analysis relative to control; type: cell membranes; conditions: Canis lupus familiaris
In short: (§2)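 MDCK cells stably co-expressing mGFP-KRAS G12V or mGFP-LactC2 with mCherry-CAAX (HRAS 179–189 C181S/C184S) grown on coverslips in DMEM/10% FBS. Treated 48 h with 0.1% DMSO or graded drug, fixed in 4% paraformaldehyde, then quantitative confocal imaging. Mislocalization scored as the Manders fraction of mCherry-CAAX co-localizing with the GFP probe. IC50 and Emax from three independent experiments.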

SK-CO-1 = assay: Antiproliferative activity against human SK-CO-1 cells expressing mutant KRAS assessed as reduction in cell growth incubated for 72 hrs by CyQuant proliferation assay; type: functional, cell-based; conditions: SK-CO-1, 72 h; in short: as §1
MEF [5] = assay: Cytotoxicity against mouse MEF cells expressing BRAF V600E mutant and wild type KRAS assessed as reduction in cell growth incubated for 72 hrs by CyQuant proliferation assay; type: functional, cell-based; in short: as §1
MDCK [6] = assay: Cytotoxicity against dog MDCK cells at 30 uM; type: functional, cell-based; conditions: Canis lupus familiaris
MDCK [7] = assay: Inhibition of ASM in dog MDCK cells co-expressing recombinant full length GFP-tagged LactC2 and mCherry-CAAX assessed as reduction in plasma membrane localization of LactC2 incubated for 48 hrs by confocal microscopic analysis; type: cell membranes; conditions: Canis lupus familiaris; in short: as §2
[8] = Inhibition of ASM in dog MDCK cells co-expressing recombinant full length mGFP-tagged KRAS G12V mutant and mCherry-CAAX assessed as reduction in plasma membrane localization of KRAS mutant incubated for 48 hrs by confocal microscopic analysis; type: cell membranes, Canis lupus familiaris; in short: as §2
MIA PaCa-2 = assay: Antiproliferative activity against human MIA PaCa-2 cells expressing KRAS mutant assessed as reduction in cell growth incubated for 72 hrs by CyQuant proliferation assay; type: functional, cell-based; conditions: MIA PaCa-2, 72 h; in short: as §1
MEF [9] = assay: Antiproliferative activity against mouse MEF cells expressing KRAS G12D mutant assessed as reduction in cell growth incubated for 72 hrs by CyQuant proliferation assay; type: functional, cell-based; in short: as §1
Ishikawa = assay: Antiproliferative activity against human Ishikawa cells expressing wild type KRAS assessed as reduction in cell growth incubated for 72 hrs by CyQuant proliferation assay; type: functional, cell-based; in short: as §1
ESS-1 = assay: Antiproliferative activity against human ESS-1 cells expressing wild type KRAS assessed as reduction in cell growth upto 30 uM incubated for 72 hrs by CyQuant proliferation assay; type: functional, cell-based; conditions: dose microM <=30, time 72.0 hrs; in short: as §1
[10] = target: T1, Sphingomyelin phosphodiesterase (Homo sapiens) (UniProt P17405); assay: Inhibition of human GFP-tagged ASM expressed in dog MDCK cells using sphingomyelin as substrate at 5 uM incubated for 48 hrs by Amplex Red dye based fluorescence analysis; type: cell-based
T1 sequence (whole entry): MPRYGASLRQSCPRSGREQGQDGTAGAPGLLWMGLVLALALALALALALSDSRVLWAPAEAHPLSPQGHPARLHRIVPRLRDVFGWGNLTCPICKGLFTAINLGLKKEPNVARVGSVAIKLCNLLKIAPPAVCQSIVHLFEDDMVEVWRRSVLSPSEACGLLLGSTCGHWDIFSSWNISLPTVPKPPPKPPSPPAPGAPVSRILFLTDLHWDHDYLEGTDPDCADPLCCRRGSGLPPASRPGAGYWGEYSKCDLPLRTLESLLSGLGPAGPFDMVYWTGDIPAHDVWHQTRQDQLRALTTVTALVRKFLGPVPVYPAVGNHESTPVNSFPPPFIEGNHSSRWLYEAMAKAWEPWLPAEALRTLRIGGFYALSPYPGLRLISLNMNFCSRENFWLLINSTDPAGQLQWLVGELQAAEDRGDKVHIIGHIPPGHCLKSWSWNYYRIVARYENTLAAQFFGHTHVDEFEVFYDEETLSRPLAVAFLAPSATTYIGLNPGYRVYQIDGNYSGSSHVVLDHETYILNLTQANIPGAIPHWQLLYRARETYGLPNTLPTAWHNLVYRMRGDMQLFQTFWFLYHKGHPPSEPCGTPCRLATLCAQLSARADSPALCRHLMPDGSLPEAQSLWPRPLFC
In short: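 MDCK cells stably expressing human SMPD1-GFP treated 48 h at 5 µM. Whole-cell lysate, made without DTT, mixed with 50 mM sodium acetate pH 5.0 plus sphingomyelin and held 1 h at 37 °C. pH then raised to 7.4 with Amplex Red mix (100 µM Amplex Red, 2 U/mL HRP, 0.2 U/mL choline oxidase, 8 U/mL alkaline phosphatase, 100 mM Tris pH 8.0), 60 min at 37 °C. Fluorescence read at Ex 540/Em 590 nm. Controls: 0.1 U/mL SMase (positive), buffer alone (negative).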

[11] = Antiproliferative activity against human MOH cells expressing KRAS mutant assessed as reduction in cell growth incubated for 72 hrs by CyQuant proliferation assay; type: functional, cell-based; in short: as §1
KLE = assay: Antiproliferative activity against human KLE cells expressing wild type KRAS assessed as reduction in cell growth upto 30 uM incubated for 72 hrs by CyQuant proliferation assay; type: functional, cell-based; conditions: dose microM <=30, time 72.0 hrs; in short: as §1
HEC-1B cell line = assay: Antiproliferative activity against human HEC-1B cells expressing mutant KRAS assessed as reduction in cell growth incubated for 72 hrs by CyQuant proliferation assay; type: functional, cell-based; in short: as §1
Caenorhabditis elegans = assay: In vivo inhibition of KRAS signaling in Caenorhabditis elegans lin-1 L1 harboring let60 […] mutant assessed as reduction in multi-vulva phenotype measured after 4 to 5 days culturing in buffer containing Escherichia coli OP50 by DIC/Nomarski microscopic analysis; type: functional, organism-based; conditions: dose 0.1-30 µM, time 4-5 day
In short: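 let-60 (n1046) or lin-1 L1 larvae cultured in M9 buffer with E. coli OP50 plus DMSO vehicle or compound at 0.1, 0.3, 1, 3, 10 or 30 µM. After 4–5 days, adults were scored for multi-vulva by DIC/Nomarski microscopy.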

NCI-H522 = assay: Antiproliferative activity against human NCI-H522 cells expressing wild type KRAS assessed as reduction in cell growth incubated for 72 hrs by CyQuant proliferation assay; type: functional, cell-based; conditions: NCI-H522, 72 h; in short: as §1
MDCK [12] = assay: Inhibition of ASM in dog MDCK cells co-expressing recombinant full length mGFP-tagged KRAS G12V mutant and mCherry-CAAX assessed as reduction in plasma membrane localization of KRAS mutant at 1 uM incubated for 48 hrs followed by incubation with recombinant ASM in continued presence of compound for 60 mins by confocal microscopic analysis; type: cell membranes; conditions: Canis lupus familiaris, time 49.0 hrs
In short: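 MDCK cells stably co-expressing mGFP-KRAS G12V and mCherry-CAAX seeded on glass coverslips and grown 48 h with or without compound. Medium then replaced with fresh medium containing 2 units/mL recombinant ASM, drug continued, for 60 min. Cells mounted in mowiol and imaged by confocal microscopy. Mislocalization scored by Manders coefficient.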

NCI-H1975 = assay: Antiproliferative activity against human NCI-H1975 cells expressing wild type KRAS assessed as reduction in cell growth incubated for 72 hrs by CyQuant proliferation assay; type: functional, cell-based; conditions: NCI-H1975, 72 h; in short: as §1
HEC-1-A = assay: Antiproliferative activity against human HEC-1-A cells expressing mutant KRAS assessed as reduction in cell growth incubated for 72 hrs by CyQuant proliferation assay; type: functional, cell-based; in short: as §1
NCI-H23 = assay: Antiproliferative activity against human NCI-H23 cells expressing mutant KRAS assessed as reduction in cell growth incubated for 72 hrs by CyQuant proliferation assay; type: functional, cell-based; conditions: NCI-H23, 72 h; in short: as §1

SMILES	pIC50 (Caco-2)	pIC50 [1]	pIC50 (BXPC-3)	pIC50 (NCI-H1299)	Emax (MDCK [4])	pIC50 (SK-CO-1)	Activity (MDCK [6])	pIC50 (MIA PaCa-2)	pIC50 (Ishikawa)	pIC50 [11]	pIC50 (HEC-1B cell line)	pIC50 (NCI-H522)	pIC50 (NCI-H1975)	other results
COc1ccc([C@@H](C)N(CC=C(c2ccccc2)c2ccccc2)CCN2CCN(C)CC2)cc1	5.29	5.38	5.24	5.09	0.75	5.48	Active	5.52	< 4.52	5.43	5.48	4.55	< 4.52	inhibition (MDCK [2]): Active; pIC50 (MEF [3]): 5.57; pIC50 (MEF [5]): 5.12; inhibition (MDCK [7]): Active; pIC50 [8]: 7.00; pIC50 (MEF [9]): 5.43; Activity (ESS-1): inactive; inhibition [10]: Active; Activity (KLE): inactive; inhibition (Caenorhabditis elegans): Dose-Dependent Effect; inhibition (MDCK [12]): inactive
COc1ccc([C@@H](C)N(CC=C(c2ccccc2)c2ccccc2)CC=C(c2ccccc2)c2ccccc2)cc1	< 4.52	< 4.52	< 4.52	< 4.52	0.74	< 4.52	inactive	< 4.52	< 4.52	< 4.52	< 4.52	< 4.52	< 4.52	pIC50 (HEC-1-A): < 4.52; pIC50 (NCI-H23): < 4.52
